HTR1A agonist: activates the human 5-HT1a serotonin receptor; CHO 5-HT1a Ga15 NFAT-bla reporter, FRET ratio; 0% basal, 100% maximal reference agonist; AID 567; activation, % at 10 µM; 0.56% of 65,000 active; P08908;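 active = activation above the screen-wide mean activation plus 3 SD, cut at about 19% in these data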;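 note: 0% = DMSO wells and 100% = 5-CT at EC100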
HTR1E agonist: agonists of human 5-HT1E serotonin receptor | activation, % at 6 µM | CHO 5-HT1E Ga15 NFAT-bla reporter, FRET; 0% DMSO wells, 100% control agonist wells | P28566 | 0.69% of 65,000 active | AID 574;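 active = activation above a set limit, the screen-wide mean activation plus 3 SD, cut at about 8.5% in these data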;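 note: 100% = positive control agonist at 1 µM giving full maximal response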
S1P1 ag pot: activates or potentiates agonism at human S1P1 receptor. S1P1 CRE-bla cells, forskolin, beta-lactamase FRET, potentiator mode; S1P1 agonist co-added at EC20, 2 nM; 100% = saturating reference agonist, 0% = basal. activation, % at 9.5 µM. 0.57% of 56,000 active;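 active = activation above a cutoff set at the mean activation of all tested compounds plus 3 SD, cut at about 54% in these data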;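 note: forskolin at 4 µM as EC80 and the EC20 agonist is SEW2871; 100% = SEW2871 at its EC100 plus forskolin at EC80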
HTR1E antagonist: antagonists of human 5-HT1E serotonin receptor. P28566. CHO 5-HT1E Ga15 NFAT-bla reporter, FRET, antagonist. inhibition, % at 6 µM. 0.99% of 65,000 active;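 active = inhibition above a set limit, the mean inhibition across every tested compound plus 3 SD, cut at about 29% in these data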;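 note: signal is the 460 over 535 nm emission ratio of beta-lactamase substrate; 0% = agonist plus DMSO wells and 100% = wells without agonist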
S1P3 ag: S1P3 (human) receptor agonism. Q99500. S1P3 NFAT-BLA reporter cells, FRET ratio; relative to 1 µM S1P, basal subtracted. activation, % at 4.5 µM. 0.1% of 60,000 active. AID 373;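 active = activation above the screen-wide mean plus 3 SD, cut at about 4.5% in these data, passing the limit was not always enough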
Target sequence (Q99500 whole entry, looked up): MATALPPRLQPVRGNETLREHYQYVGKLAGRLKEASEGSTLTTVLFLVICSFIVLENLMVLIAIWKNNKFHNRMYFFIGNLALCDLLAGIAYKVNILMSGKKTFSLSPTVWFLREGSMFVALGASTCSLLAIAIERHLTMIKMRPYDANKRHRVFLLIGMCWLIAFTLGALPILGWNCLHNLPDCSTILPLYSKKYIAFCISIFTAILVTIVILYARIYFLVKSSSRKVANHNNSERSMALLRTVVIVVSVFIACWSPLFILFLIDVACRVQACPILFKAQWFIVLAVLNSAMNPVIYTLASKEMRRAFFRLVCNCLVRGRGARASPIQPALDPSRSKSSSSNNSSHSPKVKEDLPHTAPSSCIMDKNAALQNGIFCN
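Assay system: stable CHO line with human S1P3, Gα16, NFAT-BLA reporter; Detection: FRET β-lactamase substrate fluorescence, excitation 405 nm, 460/535 nm emission ratio, background-subtracted; Read-out: percent activation versus median 1 µM S1P response, basal-subtracted, per plate; Incubation: cells plated overnight, compound 4 h 37 °C, substrate 2 h RT.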
5-HT1A blocker: antagonists of human 5-HT1a serotonin receptor. inhibition, % at 10 µM. CHO 5-HT1a Ga15 NFAT-bla reporter, antagonist mode. AID 612. 0.68% of 62,000 active;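 active = inhibition above the mean of all tested compounds plus 3 SD, cut at about 43% in these data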;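 note: receptor stimulated by 5-CT agonist at 100 nM near EC80; beta-lactamase reporter measured by ratiometric fluorescence of a cleavable substrate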
The depositor's hits bear a star. In the library only some 3% were active in any assay of this set; here they are far more common.

What do the screens show for `COc1ccc(Cn2c(N)c(C(=O)NCc3ccco3)c3nc4ccccc4nc32)cc1OC`?
HTR1A agonist: 3; HTR1E agonist: 2; S1P1 ag pot: -125; HTR1E antagonist: 19; S1P3 ag: 4; 5-HT1A blocker: 33

How did CC12CN3C(O)C(C)(C1)CC(C)(C2)C3O (stereo unspecified) do in these assays?
HTR1A agonist: -4; HTR1E agonist: -1; S1P1 ag pot: -1; HTR1E antagonist: 11; S1P3 ag: 0; 5-HT1A blocker: 7

Results for CN1CCN(c2c[nH]c(=O)[nH]c2=O)CC1 ?
HTR1A agonist: -2; HTR1E agonist: 0; S1P1 ag pot: -6; HTR1E antagonist: 3; S1P3 ag: 0; 5-HT1A blocker: 0

What do the screens show for `O=C(NC[P+](=O)O)OCc1ccccc1`?
HTR1A agonist: -3; HTR1E agonist: 1; S1P1 ag pot: -18; HTR1E antagonist: -2; S1P3 ag: 1; 5-HT1A blocker: -4

What do the screens show for `CC[C@@H](CO)NC(=O)[C@@H]1C=C2c3cccc4c3c(cn4C)C[C@H]2N(C)C1`?
HTR1A agonist: 53*; HTR1E agonist: 95*; S1P1 ag pot: -19; HTR1E antagonist: -6; S1P3 ag: -3

How did CNCC(O)c1cccc(OC(=O)c2ccccc2C)c1 (stereo unspecified) do in these assays?
HTR1A agonist: 3; HTR1E agonist: 9.4*; S1P1 ag pot: -3; HTR1E antagonist: -3; S1P3 ag: -1; 5-HT1A blocker: 0

How did CCOC(=O)N1CCN(C(C)C(=O)c2c[nH]c3ccccc23)CC1 (stereo unspecified) do in these assays?
HTR1A agonist: 0; HTR1E agonist: 2; S1P1 ag pot: -9; HTR1E antagonist: 1; S1P3 ag: -2; 5-HT1A blocker: 4

How did Nc1c(C(=O)NCc2ccco2)c2nc3ccccc3nc2n1CCN1CCCCC1 do in these assays?
HTR1A agonist: 6; HTR1E agonist: 0; S1P1 ag pot: -123; HTR1E antagonist: -23; S1P3 ag: 11*

How did COc1ccccc1N1CCN(Cc2ccc(Br)s2)CC1 do in these assays?
HTR1A agonist: -2; HTR1E agonist: 5; S1P1 ag pot: -23; HTR1E antagonist: -4; S1P3 ag: -1; 5-HT1A blocker: 44*

Results for CCn1nc(-c2ccccc2)nc2c(=O)n(C)c(=O)nc1-2 ?
HTR1A agonist: 9; HTR1E agonist: 2; S1P1 ag pot: 73*; HTR1E antagonist: 101*; S1P3 ag: -2; 5-HT1A blocker: 85*

How did COc1ccc(C(=O)N2CCOCC2)cc1S(=O)(=O)N1CCC(C)CC1 do in these assays?
HTR1A agonist: 40*; HTR1E agonist: 0; HTR1E antagonist: -2; S1P3 ag: 0; 5-HT1A blocker: -8

What do the screens show for `CCN1CC=C(c2c[nH]c3ccccc23)CC1`?
HTR1A agonist: -1; HTR1E agonist: 100*; S1P1 ag pot: 15; HTR1E antagonist: -5; S1P3 ag: -1; 5-HT1A blocker: -1

How did Cc1[nH]c2c(C(F)(F)F)cccc2c1CCN do in these assays?
HTR1A agonist: -1; HTR1E agonist: 67*; S1P1 ag pot: 16; HTR1E antagonist: 22; S1P3 ag: 0; 5-HT1A blocker: 7

How did Clc1ccc2c(N3CCNCC3)ccnc2c1 do in these assays?
HTR1A agonist: -2; HTR1E agonist: 12*; S1P1 ag pot: 6; HTR1E antagonist: 9; S1P3 ag: 0; 5-HT1A blocker: 11

What do the screens show for `C=Cn1ccnc1P(=S)(c1nccn1C=C)C1CCCCC1`?
HTR1A agonist: -1; HTR1E agonist: 0; HTR1E antagonist: -4; 5-HT1A blocker: 13

How did Nc1c(C(=O)NC2CCCC2)c2nc3ccccc3nc2n1CC1CCCO1 (stereo unspecified) do in these assays?
HTR1A agonist: 28*; HTR1E agonist: 7; S1P1 ag pot: -112; HTR1E antagonist: -8; S1P3 ag: 8.2*; 5-HT1A blocker: -10

How did CC(C)OC(=O)c1c(N)n(Cc2ccco2)c2nc3ccccc3nc12 do in these assays?
HTR1A agonist: 6; HTR1E agonist: 0; S1P1 ag pot: -32; HTR1E antagonist: 29*; S1P3 ag: -4

What do the screens show for `CN(C)c1nc(OCCNC(=O)COc2ccc(Cl)cc2Cl)nc(N2CCCCC2)n1`?
HTR1A agonist: -1; HTR1E agonist: 0; HTR1E antagonist: 102*; S1P3 ag: 0; 5-HT1A blocker: -3

What do the screens show for `CCOC(=O)c1cncn1C(C)c1ccccc1` (stereo unspecified)?
HTR1A agonist: 1; HTR1E agonist: -2; HTR1E antagonist: -1; 5-HT1A blocker: 4

How did CN1CCN(c2nccc3c2ncn3C)CC1 do in these assays?
HTR1A agonist: -2; HTR1E agonist: 9.8*; S1P1 ag pot: -25; HTR1E antagonist: -6; S1P3 ag: -1; 5-HT1A blocker: 1

How did COc1ccc(C(=O)CN2CCOCC2)cc1F do in these assays?
HTR1A agonist: 3; HTR1E agonist: 1; S1P1 ag pot: 10; HTR1E antagonist: 1; S1P3 ag: -4

How did CCOC(=O)C1SC2(C(F)F)CC1(O)c1c(c(OC)c3occc3c1OC)O2 (stereo unspecified) do in these assays?
HTR1A agonist: -1; HTR1E agonist: 0; S1P1 ag pot: -35; HTR1E antagonist: -1; S1P3 ag: 1; 5-HT1A blocker: 6

What do the screens show for `Cc1cc(C)n(CCOC(=O)C2C(C=C(Cl)Cl)C2(C)C)n1` (stereo unspecified)?
HTR1A agonist: -2; HTR1E agonist: 5; S1P1 ag pot: -4; HTR1E antagonist: 13; S1P3 ag: 0; 5-HT1A blocker: -2

How did O=C(Cn1ncc2c3ccccc3n(Cc3ccc(F)cc3)c2c1=O)N1CCC2(CC1)OCCO2 do in these assays?
HTR1A agonist: 1; HTR1E agonist: 0; S1P1 ag pot: 18; HTR1E antagonist: 6; S1P3 ag: -1; 5-HT1A blocker: 7

What do the screens show for `COc1ccc(Cc2nccc3cc(OC)c(OC)cc23)cc1OC`?
HTR1A agonist: -3; HTR1E agonist: 0; S1P1 ag pot: 8; HTR1E antagonist: 41*; S1P3 ag: 2

Results for CC(C)OCCCNC(=O)c1c(N)n(Cc2cccs2)c2nc3ccccc3nc12 ?
HTR1A agonist: 41*; HTR1E agonist: 11*; S1P1 ag pot: -244; HTR1E antagonist: -11; S1P3 ag: 12*; 5-HT1A blocker: -24

How did Cc1nc2cc(C(F)(F)F)ccc2n1C1CCN(Cc2nnnn2Cc2cccs2)CC1 do in these assays?
HTR1A agonist: -1; HTR1E agonist: -1; HTR1E antagonist: 9; 5-HT1A blocker: -14

How did Cc1ccc2c(c1)[C@@H]1CN(C)CC[C@@H]1N2C(=O)Nc1cccc(C(F)(F)F)c1 do in these assays?
HTR1A agonist: 0; HTR1E agonist: 0; S1P1 ag pot: 8; HTR1E antagonist: 1; S1P3 ag: -5
